Sampled rows, rich in hits. Any-hit rate of the full collection: about 3.5%.
RGS4 act = RGS4 potentiators or activators, primary screen, cell-based, HEK293 M3R inducible RGS4, calcium flux; AID 463111, 2010; B-score at 10 µM; 310,000 tested, 0.92% active; carbachol calcium flux Fluo4; hits give low values;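 active means B-score of the integrated calcium signal more than 4 SD below the library mean, with starting fluorescence not abnormally high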;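 further: negative B-score means reduced calcium response which marks RGS4 activation or potentiation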
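System: HEK293 FlpIn-TREx cells, stable M3R, doxycycline-inducible RGS4. Timing: overnight RGS4 induction, 30 min dye load 37 °C, 20 min compound RT. Also added: carbachol, ECmax concentration. Measured by: Fluo4 fluorescence kinetic imaging of calcium. Evaluation: integrated calcium ratio converted to B score.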
MrgX1 allo act = positive allosteric modulators of MrgX1, primary screen, HEK293 cells, Fluo-4 calcium flux; Mas-related G-protein coupled receptor member X1 (Homo sapiens), Q96LB2; FDSS; hits give high values; B-score at 10 µM; 310,000 tested, 0.63% active;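 active means plate-corrected calcium response at least 3 library SD above typical, normal starting fluorescence, not activating the receptor alone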;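 further: compound read alongside a low EC10 to EC30 dose of BAM8-22 agonist; peak minus trough fluorescence over baseline measured at the second addition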
Target sequence (Q96LB2 whole entry, looked up): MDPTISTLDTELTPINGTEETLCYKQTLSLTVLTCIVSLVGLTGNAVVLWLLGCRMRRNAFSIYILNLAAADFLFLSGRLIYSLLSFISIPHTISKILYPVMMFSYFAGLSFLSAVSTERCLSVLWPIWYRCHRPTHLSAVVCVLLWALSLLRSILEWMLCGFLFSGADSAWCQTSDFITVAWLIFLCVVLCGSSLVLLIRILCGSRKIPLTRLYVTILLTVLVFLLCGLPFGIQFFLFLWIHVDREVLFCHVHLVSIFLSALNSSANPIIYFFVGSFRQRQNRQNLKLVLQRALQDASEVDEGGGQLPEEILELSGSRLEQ
RGS4 block = RGS4 inhibitors, primary screen, cell-based, HEK293 M3R inducible RGS4, calcium flux. Regulator of G-protein signaling 4 (Homo sapiens), P49798. Fluo-4 calcium flux; hits give high values; triggered by carbachol at its EC20. B-score at 10 µM. 310,000 tested, 0.45% active. AID 463165, 2010;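 active means B-score, a plate-corrected calcium signal, over three deviations above library mean, with baseline fluorescence within five deviations of library mean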;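 further: RGS4 expression induced by doxycycline in cells with stable M3 receptor; B-score is computed from the integrated fluorescence ratio over baseline after carbachol; higher B-score means a larger calcium signal and so more RGS4 inhibition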
Target sequence (P49798 whole entry, looked up): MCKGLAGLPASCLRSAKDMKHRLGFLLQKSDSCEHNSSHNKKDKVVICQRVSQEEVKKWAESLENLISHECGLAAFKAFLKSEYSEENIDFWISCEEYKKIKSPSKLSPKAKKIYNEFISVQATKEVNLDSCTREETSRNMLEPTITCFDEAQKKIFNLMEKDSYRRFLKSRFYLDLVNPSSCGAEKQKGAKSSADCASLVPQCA
MrgX1 antagonist = antagonists of human MrgX1 receptor, primary screen, HEK293 cells, Fluo-4 calcium flux; Mas-related G-protein coupled receptor member X1 (Homo sapiens), Q96LB2; BAM8-22 antagonism; hits give low values; B-score at 10 µM; 310,000 tested, 1.3% active; AID 588676, 2011;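 active means calcium-response B-score plate-corrected more than 3 library SD below zero, starting fluorescence within 5 deviations, no agonist response on first addition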;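 further: peak minus trough fluorescence over baseline after final BAM8-22 challenge near maximal dose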
MrgX1 agonist = agonists of human MrgX1 receptor, primary screen, HEK293 cells, Fluo-4 calcium flux. Fluo-4 calcium fluorescence, agonist mode; hits give high values. B-score at 10 µM. 310,000 tested, 0.44% active. AID 588627, 2011;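 active means calcium response B-score plate-corrected fluorescence ratio at least 3 library SD, with starting fluorescence B-score inside 5 SD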
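Assay system: stable human MrgX1 HEK293 cell line. Quantity: 15,000 cells per well. Schedule: cells plated overnight, dye loaded 0.5 h 37 °C, 0.5 h room temperature. Detection: Fluo-4 NW calcium-flux fluorescence, kinetic read. Read-out basis: peak-minus-minimum fluorescence over baseline, converted to B scores. Control set: positive and negative control wells on each plate.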
RGS4 inh valid = enhanced carbachol calcium response, M3R/RGS4 cells, RGS4 inhibitor project, cell-based, validation screen, HEK293 M3R/RGS4, calcium flux; calcium response, % at 10 µM; shares compounds with RGS4 block; carbachol calcium Fluo-4 fluorescence; carbachol added at its EC20; 0 = buffer wells, 100 = carbachol control; 1,700 tested, 65% active; AID 492999, 2010;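 active means duplicate-averaged calcium response above the buffer-only control mean plus 5 SD of those controls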;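 further: integrated fluorescence ratio F max minus min over baseline F0; higher response in RGS4-induced cells means RGS4 inhibition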
RGS4 uninduced = carbachol calcium response in non-induced M3R cells, confirmation, counter-screen for RGS4 inhibitor project, cell-based, HEK293 M3R; shares compounds with RGS4 block; carbachol calcium Fluo-4; submaximal (EC20) carbachol stimulus; buffer wells 0%, carbachol control wells 100%; activity (percent), % at 10 µM; 1,900 tested, 20% active; AID 493000, 2010; call rule not given here;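 further: RGS4 induction absent so cells express M3R without RGS4; higher means more calcium signal and flags a non-specific hit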
RGS4 inh ctr2 = second RGS4 inhibitor counter-screen in uninduced cells lacking carbachol. shares compounds with RGS4 block. HEK293 M3R/RGS4 non-induced, Fluo-4 calcium, no carbachol; normalised: buffer wells 0%, carbachol wells 100%. calcium response (agonist-mode artifact), % at 10 µM. 1,900 tested, 22% active;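 active means duplicate-averaged calcium rise in uninduced cells above buffer wells' mean plus 5 SD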
The depositor's hits bear a star; i = inactive; x = no result given.

SMILES | RGS4 act | MrgX1 allo act | RGS4 block | MrgX1 antagonist | MrgX1 agonist | RGS4 inh valid | RGS4 uninduced | RGS4 inh ctr2
CC(C(=O)O)N(c1ccccc1Cl)S(C)(=O)=O (stereo not drawn) | x | i | x | i | i | x | x | x
CSCCC(NS(=O)(=O)c1ccc2c(c1)c(=O)n(C)c(=O)n2C)C(=O)NC1CCN(Cc2ccccc2)CC1 (stereo not drawn) | i | i | i | i | i | x | x | x
Nc1nn2cc(-c3ccc(Br)cc3)nc2c2ccccc12 | i | i | 7* | i | i | 10%* | i | i
O=C(/C=C/c1ccc(O)c(O)c1)c1ccc(S(=O)(=O)N2CCCCCC2)cc1 | i | i | 16* | i | i | 23%* | 44%* | i
Cc1cccc(NC2=NCC(=O)N2Cc2ccccc2)c1 | i | i | i | i | i | x | 32%* | i
c1coc(-c2nc3nc4ccccc4nc3n2CC2CCCO2)c1 (stereo not drawn) | i | i | i | i | i | x | x | x
Cc1ccc(C(=O)NNS(=O)(=O)c2ccc(F)cc2)cc1 | i | i | i | i | i | x | x | x
S=C(NCc1ccccc1)NC1CCSc2ccccc21 (stereo not drawn) | i | i | i | i | i | x | x | x
O=C(Nc1ccccc1)C(Cl)C(=O)c1ccccc1 (stereo not drawn) | i | i | 9.1* | i | i | 30%* | 38%* | i
Cc1cc(Cl)ccc1Nc1ncccc1C(N)=O | i | i | 5.3* | i | i | 12%* | i | i
O=C(Nc1nnc2n1CCS2)c1ccc(Br)o1 | i | i | i | i | i | x | x | x
CC(C)(CO)NS(=O)(=O)c1ccc2c(c1)C(=NO)c1cc(S(=O)(=O)NC(C)(C)CO)ccc1-2 | i | i | 11* | i | i | 16%* | i | i
N#C/C(=N/Nc1ccc(OC(F)(F)F)cc1)C(N)=S | i | i | i | i | i | x | x | x
COc1ccc(S(=O)(=O)N2CCCOC2CNC(=O)C(=O)NC2CCCC2)cc1 (stereo not drawn) | i | i | i | i | i | i | i | i
Cn1c(CN2CCN(S(C)(=O)=O)CC2)nc2cc([N+](=O)[O-])ccc21 | i | i | i | i | i | x | x | x
CCOc1ccc2c(c1)/C(=C(\C(Cl)=C(Cl)Cl)[N+](=O)[O-])N2 | i | i | i | i | i | x | x | x
COc1cccc(/C=C/C(=O)c2ccc(C)c([N+](=O)[O-])c2)c1 | i | i | 8.9* | i | 32* | i | 40%* | i
Cc1ccccc1N(CC(=O)NCc1ccco1)C(=O)CNS(=O)(=O)c1ccc(F)cc1 | i | i | i | i | i | i | i | i
Cc1ccc(N2NC(=O)/C(=C\c3cc4c(cc3[N+](=O)[O-])OCO4)C2=O)cc1C | i | i | 26* | i | i | 69%* | i | 34%*
Cc1c(CC(=O)O)c(=O)oc2c(C)c(OCc3ccccc3)ccc12 | i | i | i | i | i | x | x | x
COc1ccc(S(=O)(=O)NNC(=O)C(=O)NNc2ccccn2)cc1 | i | i | i | i | i | x | x | x
COCc1ccc(C(=O)N(C)CC2CCCN(CCc3ccc(Cl)cc3)C2)o1 (stereo not drawn) | i | i | i | i | i | x | x | x
CCSc1nc(N)c(C#N)c(-c2ccco2)c1C#N | i | i | 6.5* | i | i | 7.0%* | i | i
CCCC(=O)Nc1ccc(C=C(C(C)=O)C(C)=O)cc1 | i | i | 16* | i | i | 32%* | 30%* | i
Cc1cc(O)c(C(C[N+](=O)[O-])c2ccc(Cl)cc2Cl)c(=O)o1 (stereo not drawn) | i | i | i | i | i | x | x | x
SMILES | RGS4 act | MrgX1 allo act | RGS4 block | MrgX1 antagonist | MrgX1 agonist | RGS4 inh valid | RGS4 uninduced | RGS4 inh ctr2
CN1/C(=C\C=C(/C#N)C(=O)Nc2ccc(Cl)cc2)C(C)(C)c2ccccc21 | i | i | i | i | i | x | x | x
CC1(C)Cc2c(C#N)c(N3CCCC3)nc(-c3ccco3)c2CO1 | i | i | 8.5* | i | i | 6.0%* | i | 13%*
O=C(Cc1n[nH]c(=O)c2ccccc12)OCC(=O)c1ccccc1Cl | i | i | i | i | i | x | x | x
CCC(=O)N(C(=O)CC)N1CCN(c2ccncc2S(=O)(=O)N2CCCCC2)CC1 | i | i | i | i | i | x | x | x
CCOC(=O)C(C)/C(C)=N/NC(N)=S (stereo not drawn) | i | i | 17* | i | i | 54%* | i | i
CCn1cc(C(=O)NCCC(=O)NC(C)C)c(=O)c2cc3c(cc21)OCO3 | i | i | i | i | i | x | x | x
O=[N+]([O-])c1ccc(O)c(/C=N/NC(=S)Nc2ccc(Cl)cc2Cl)c1 | i | i | 14* | i | i | 18%* | i | i
O[C@@H](c1cc(C(F)(F)F)nc2c(C(F)(F)F)cccc12)[C@H]1CCCCN1 | i | i | 5.7* | i | i | 26%* | i | 46%*
O=[N+]([O-])c1cc(Cl)c2cccnc2c1O | i | i | i | i | i | x | i | 134%*
Nc1ccc(C23CC4CC(CC(C4)C2)C3)cc1 | i | i | 7.9* | i | i | 13%* | i | i
O=C(Cc1cccc2ccccc12)Nc1c(F)cccc1F | i | i | i | i | i | x | x | x
O=C(O)C1=NOC(CNc2ncc(C(F)(F)F)cc2Cl)C1 (stereo not drawn) | i | i | 5* | i | i | 5.0%* | 48%* | i
Cc1cccc(Nc2nc(N3CCCCC3)nc(N3CCCCC3)n2)c1 | i | i | 9.7* | i | i | 48%* | 55%* | i

Screening results (PubChem BioAssay)
